Key:
Nucleic Acid [1] = assay: Ratio of drug uptake in rat H9c2 cells to mouse NIH3T3 cells after 0.5 to 2 hrs by gamma counting; assay type: ADME, cell-based
Lung = assay: Biodistribution in BALB/c mouse lung at 7.4 MBq, iv after 60 mins by gamma counting; assay type: ADME, organism-based; conditions: in vivo, 1 h
How it was run: (§1)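 Tracer given intravenously to BALB/c mice; animals sampled at 10, 30, 60 and 120 min after injection. Organ radioactivity expressed as percentage of injected dose per gram of tissue (% ID/g), n = 12.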

Pancreas [2] = assay: Biodistribution in BALB/c mouse pancreas at 7.4 MBq, iv after 30 mins by gamma counting; assay type: ADME, organism-based; conditions: in vivo, 0.5 h; how it was run: as §1
Blood [3] = assay: Biodistribution in BALB/c mouse blood at 7.4 MBq, iv after 10 mins by gamma counting; assay type: ADME, organism-based; conditions: in vivo; how it was run: as §1
Nucleic Acid [4] = assay: Ratio of drug level in BALB/c mouse heart to lung at 7.4 MBq, iv after 120 mins by gamma counter; assay type: ADME, organism-based; conditions: in vivo, 2 h
How it was run: (§2)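 Normal BALB/c mice were given the 18F tracer by i.v. injection. Tissues were sampled at 10, 30, 60 and 120 min. Activity is expressed as % injected dose per gram of tissue (n = 12), and organ ratios were taken from these values.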

Pancreas [5] = assay: Biodistribution in BALB/c mouse pancreas at 7.4 MBq, iv after 60 mins by gamma counting; assay type: ADME, organism-based; conditions: in vivo, 1 h; how it was run: as §1
Nucleic Acid [6] = assay: Ratio of drug level in BALB/c mouse heart to lung at 7.4 MBq, iv after 10 mins by gamma counter; assay type: ADME, organism-based; conditions: in vivo; how it was run: as §2
[7] = Octanol-NaCl aqueous solution partition coefficient, log P of the compound after 20 mins by gamma counting; assay type: physicochemical
Spleen = assay: Biodistribution in BALB/c mouse spleen at 7.4 MBq, iv after 10 mins by gamma counting; assay type: ADME, organism-based; conditions: in vivo; how it was run: as §1
H9c2 [8] = assay: Cellular uptake in rat H9c2 cells after 2 hrs by gamma counting; assay type: ADME, cell-based; conditions: h9c2, 2 h
How it was run: (§3)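 Radiotracer incubated with H9c2 cells at 37 °C for 0.5, 1 or 2 h. Uptake expressed as percentage of applied radioactivity; means ± SD of three measurements.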

Blood [9] = assay: Biodistribution in BALB/c mouse blood at 7.4 MBq, iv after 30 mins by gamma counting; assay type: ADME, organism-based; conditions: in vivo, 0.5 h; how it was run: as §1
Nucleic Acid [10] = assay: Ratio of drug level in BALB/c mouse heart to liver at 7.4 MBq, iv after 60 mins by gamma counter; assay type: ADME, organism-based; conditions: in vivo, 1 h; how it was run: as §2
Muscle tissue [11] = assay: Biodistribution in BALB/c mouse normal muscle at 7.4 MBq, iv after 120 mins by gamma counting; assay type: ADME, organism-based; conditions: in vivo, 2 h; how it was run: as §1
Intestine [12] = assay: Biodistribution in BALB/c mouse intestine at 7.4 MBq, iv after 60 mins by gamma counting; assay type: ADME, organism-based; conditions: in vivo, 1 h; how it was run: as §1
Nucleic Acid [13] = assay: Ratio of drug level in BALB/c mouse heart to liver at 7.4 MBq, iv after 10 mins by gamma counter; assay type: ADME, organism-based; conditions: in vivo; how it was run: as §2
Stomach [14] = assay: Biodistribution in BALB/c mouse stomach at 7.4 MBq, iv after 30 mins by gamma counting; assay type: ADME, organism-based; conditions: in vivo, 0.5 h; how it was run: as §1
Muscle tissue [15] = assay: Biodistribution in BALB/c mouse normal muscle at 7.4 MBq, iv after 30 mins by gamma counting; assay type: ADME, organism-based; conditions: in vivo, 0.5 h; how it was run: as §1
H9c2 [16] = assay: Cellular uptake in rat H9c2 cells after 0.5 hrs by gamma counting; assay type: ADME, cell-based; conditions: h9c2, 0.5 h; how it was run: as §3
Pancreas [17] = assay: Biodistribution in BALB/c mouse pancreas at 7.4 MBq, iv after 10 mins by gamma counting; assay type: ADME, organism-based; conditions: in vivo; how it was run: as §1
Nucleic Acid [18] = assay: Ratio of drug level in BALB/c mouse heart to liver at 7.4 MBq, iv after 30 mins by gamma counter; assay type: ADME, organism-based; conditions: in vivo, 0.5 h; how it was run: as §2
Intestine [19] = assay: Biodistribution in BALB/c mouse intestine at 7.4 MBq, iv after 10 mins by gamma counting; assay type: ADME, organism-based; conditions: in vivo; how it was run: as §1
Liver = assay: Biodistribution in BALB/c mouse liver at 7.4 MBq, iv after 30 mins by gamma counting; assay type: ADME, organism-based; conditions: in vivo, 0.5 h; how it was run: as §1
Nucleic Acid [20] = assay: Ratio of drug level in BALB/c mouse heart to lung at 7.4 MBq, iv after 30 mins by gamma counter; assay type: ADME, organism-based; conditions: in vivo, 0.5 h; how it was run: as §2
Blood [21] = assay: Biodistribution in BALB/c mouse blood at 7.4 MBq, iv after 120 mins by gamma counting; assay type: ADME, organism-based; conditions: in vivo, 2 h; how it was run: as §1
Stomach [22] = assay: Biodistribution in BALB/c mouse stomach at 7.4 MBq, iv after 120 mins by gamma counting; assay type: ADME, organism-based; conditions: in vivo, 2 h; how it was run: as §1
Muscle tissue [23] = assay: Biodistribution in BALB/c mouse normal muscle at 7.4 MBq, iv after 10 mins by gamma counting; assay type: ADME, organism-based; conditions: in vivo; how it was run: as §1
Heart [24] = assay: Biodistribution in BALB/c mouse heart at 7.4 MBq, iv after 30 mins by gamma counting; assay type: ADME, organism-based; conditions: in vivo, 0.5 h; how it was run: as §1
Stomach [25] = assay: Biodistribution in BALB/c mouse stomach at 7.4 MBq, iv after 60 mins by gamma counting; assay type: ADME, organism-based; conditions: in vivo, 1 h; how it was run: as §1
[26] = Drug uptake in Sprague-Dawley rat myocardium at 37 MBq, iv up to 1 hr by micro PET analysis; assay type: ADME, organism-based; conditions: in vivo
How it was run: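 Rats received the tracer intravenously and were imaged by micro-PET in coronal view at 0.5 h and 1.0 h after injection.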

Nucleic Acid [27] = assay: Ratio of drug level in BALB/c mouse heart to liver at 7.4 MBq, iv after 120 mins by gamma counter; assay type: ADME, organism-based; conditions: in vivo, 2 h; how it was run: as §2
Heart [28] = assay: Biodistribution in BALB/c mouse heart at 7.4 MBq, iv after 120 mins by gamma counting; assay type: ADME, organism-based; conditions: in vivo, 2 h; how it was run: as §1

Ratio (Nucleic Acid [1]): 2 | Drug uptake (Lung): 4.01 % ID/g | Drug uptake (Pancreas [2]): 5.96 % ID/g | Drug uptake (Blood [3]): 0.64 % ID/g | Ratio (Nucleic Acid [4]): 4.36 | Drug uptake (Pancreas [5]): 7.35 % ID/g | Ratio (Nucleic Acid [6]): 4.58 | logP at 20 min [7]: 0.89 | Drug uptake (Spleen): 3.35 % ID/g | Drug uptake (H9c2 [8]): 0.68% | Drug uptake (Blood [9]): 0.22 % ID/g | Ratio (Nucleic Acid [10]): 9.87 | Drug uptake (Muscle tissue [11]): 3.2 % ID/g | Drug uptake (Intestine [12]): 4.67 % ID/g | Ratio (Nucleic Acid [13]): 11.08 | Drug uptake (Stomach [14]): 3.98 % ID/g | Drug uptake (Muscle tissue [15]): 5.27 % ID/g | Drug uptake (H9c2 [16]): 0.47% | Drug uptake (Pancreas [17]): 8.8 % ID/g | Ratio (Nucleic Acid [18]): 8.05 | Drug uptake (Intestine [19]): 9.14 % ID/g | Drug uptake (Liver): 2.42 % ID/g | Ratio (Nucleic Acid [20]): 3.71 | Drug uptake (Blood [21]): 0.24 % ID/g | Drug uptake (Stomach [22]): 2.49 % ID/g | Drug uptake (Muscle tissue [23]): 6.46 % ID/g | Drug uptake (Heart [24]): 19.33 % ID/g | Drug uptake (Stomach [25]): 4.72 % ID/g | Drug uptake [26]: Active | Ratio (Nucleic Acid [27]): 19.16 | Drug uptake (Heart [28]): 24.27 % ID/g
SMILES: [18F]CCOCC[P+](c1ccccc1)(c1ccccc1)c1ccccc1

— ChEMBL document CHEMBL1949496, “Synthesis of [¹⁸F]-labeled (2-(2-fluoroethoxy)ethyl)triphenylphosphonium cation as a potential agent for myocardial imaging using positron emission tomography” (Bioorg Med Chem Lett, 2012)
